Experimental data from ChEMBL document CHEMBL4619723, “New CDK8 inhibitors as potential anti-leukemic agents - Design, synthesis and biological evaluation” (Bioorg Med Chem, 2020).

Assays:
[1] = biological target: Cyclin-dependent kinase 8 (Homo sapiens, UniProt P49336); assay: Inhibition of biotinylated ligand binding to wild-type human partial length CDK8 (M1 to T360 residues) expressed in Escherichia coli BL21 measured after 1 hr by kinomescan assay
[2] = Selectivity ratio of EC50 for rat NRK cells to EC50 for human MOLM13 cells; type: toxicity; details: NRK cells versus MOLM13 cells, read-out: Ratio EC50
[3] = biological target: Serine/threonine-protein kinase 32A (Homo sapiens) (UniProt Q8WU08); assay: Inhibition of biotinylated ligand binding to wild-type human full length YANK1 (M1 to L396 residues) expressed in mammalian expression system at 50 nM measured after 1 hr by kinomescan assay relative to control
Sequence of Serine/threonine-protein kinase 32A (Homo sapiens) (Q8WU08 whole entry, the tested form may be a part): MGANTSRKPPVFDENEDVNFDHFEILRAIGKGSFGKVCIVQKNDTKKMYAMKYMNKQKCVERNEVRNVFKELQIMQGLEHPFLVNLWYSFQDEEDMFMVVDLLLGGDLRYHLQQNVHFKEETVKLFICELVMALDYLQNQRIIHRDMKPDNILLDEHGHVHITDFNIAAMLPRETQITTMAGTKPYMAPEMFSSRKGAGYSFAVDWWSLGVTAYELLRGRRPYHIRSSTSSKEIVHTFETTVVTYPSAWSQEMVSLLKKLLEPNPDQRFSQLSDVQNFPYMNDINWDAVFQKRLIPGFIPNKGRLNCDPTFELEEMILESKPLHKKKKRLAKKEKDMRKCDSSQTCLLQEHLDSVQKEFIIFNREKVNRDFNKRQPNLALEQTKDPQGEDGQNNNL
Method in brief: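 Competition binding: kinase was bound to streptavidin beads carrying a biotinylated ligand, with test compound at 50 nM, in 20% SeaBlock, 0.17x PBS, 0.05% Tween 20 and 6 mM DTT for 1 h at rt with shaking. After washing, kinase was eluted with 0.5 μM free ligand and quantified by qPCR. Result is POC relative to the DMSO (100%) and control-compound (0%) references.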

Sequence of Cyclin-dependent kinase 8 (P49336 whole entry, the tested form may be a part): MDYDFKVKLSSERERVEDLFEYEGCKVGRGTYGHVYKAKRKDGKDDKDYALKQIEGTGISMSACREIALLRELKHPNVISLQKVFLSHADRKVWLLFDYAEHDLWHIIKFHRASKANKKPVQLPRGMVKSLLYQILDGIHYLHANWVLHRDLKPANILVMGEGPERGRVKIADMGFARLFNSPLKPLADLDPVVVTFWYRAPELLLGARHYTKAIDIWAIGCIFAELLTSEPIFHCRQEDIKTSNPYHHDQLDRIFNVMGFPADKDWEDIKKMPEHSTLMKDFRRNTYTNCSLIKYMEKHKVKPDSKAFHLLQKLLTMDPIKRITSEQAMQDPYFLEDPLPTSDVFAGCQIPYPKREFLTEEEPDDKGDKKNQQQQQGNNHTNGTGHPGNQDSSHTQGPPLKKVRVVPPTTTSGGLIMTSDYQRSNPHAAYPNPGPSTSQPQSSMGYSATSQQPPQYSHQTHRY

CN(C)[C@@H]1CC[C@@]2(C)[C@@H](CC[C@@H]3[C@@H]2CC[C@]2(C)C(c4cccc5cnccc45)=CC[C@@H]32)C1
Kd [1]: 3.5 nM
selectivity ratio [2]: 3 to 4
inhibition [3]: > 80%
